Assay results from different studies.
Lines come from different studies, so protocols differ.
Target: Beta-1 adrenergic receptor (ADRB1, Homo sapiens, UniProt P08588)

The inhibition of C[C@H](C(=O)N[C@H]1COc2ccccc2[C@@H]1S(C)(=O)=O)c1ccc(F)cc1 is reported as 3% (cell-free assay; 10 µM).
The inhibition of O=C(Nc1cccnn1)N1CCN([C@@H]2CCOc3cc(C(F)(F)F)ccc32)CC1 is reported as 27% (cell-free assay; 20 µM).
Nc1ncc(-c2nc(N3CCOCC3)nc(N3CCOCC3)n2)c(C(F)F)n1 has a remaining signal of 93.2% (cell-free assay; radioligand; 10 µM).
The inhibition of Cn1cncc1[C@@](O)(COc1ccc(C#N)cc1-c1ccc(OC(F)(F)F)cc1)c1ccc(C#N)cc1 is reported as -16.5% (ligand displacement; 10 µM).
For COCc1c(-c2cc3cc(C)cc(OC)c3s2)c2c(N)ncnn2c1CN1CCNC(=O)C1, the inhibition was 2% (ligand displacement; radioligand; 10 µM).
c1ccc(C(NCCNC(c2ccccc2)c2ccccc2)c2ccccc2)cc1 has an inhibition of 31% (cell-free assay; 10 µM).
The inhibition of CC(C)N1CCC[C@H]1CNC(=O)c1cn(C2CCCC2)c(=O)c2c1c1ccccc1n2C is reported as 24% (ligand displacement; radioligand; 10 µM).
The inhibition of CN(CCN1CCC(OC(=O)Nc2ccccc2-c2ccccc2)CC1)C(=O)c1ccc(CN2CCC(C(N)=O)CC2)cc1 is reported as 14% (ligand displacement; radioligand; 1 µM).
COc1ccc(S(=O)(=O)N2CCCCC2)cc1C has an inhibition of less than 30% (ligand displacement; radioligand; 10 µM).
With Clc1ccc2c(C3CCN(CCc4c[nH]c5ccccc45)CC3)c[nH]c2c1 the inhibition was 84% (ligand displacement; radioligand; 10 µM).
For Cc1c(N2CCNCC2)nc2ccc(Br)cc2c1C(=O)NC[C@H](CCC(=O)O)c1ccccc1Cl, the inhibition was 12.6% (ligand displacement; 10 µM).
